Experiments:
[1] = Drug level in human liver cytosol assessed as SULT1A1 3'UTR ACG/ACG copy number-2-mediated compound formation treated with 4-OH-toremifene by HPLC analysis; assay type: ADME, tissue-based
Summary of the method: (§1)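 Liver cytosols from individual donors (100 µg protein) with 100 µM 4-OH-TOR, 20 µM [35S]PAPS, 50 mM potassium phosphate pH 6.2, 15 min at 37 °C. Sulfate measured by C18 radio-HPLC. SULT1A1 copy number by TaqMan qPCR against RNaseP, quadruplicate samples. Genotype–activity relation analysed by ANOVA. Triplicate incubations.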

[2] = Drug level in human liver cytosol assessed as SULT1A1 3'UTR ACG/GTA copy number-2-mediated compound formation treated with 4-OH-toremifene by HPLC analysis; assay type: ADME, tissue-based; summary of the method: as §1
[3] = Drug level in human liver cytosol assessed as SULT1A1 3'UTR GTA/GTA copy number-2-mediated compound formation treated with 4-OH-toremifene by HPLC analysis; assay type: ADME, tissue-based; summary of the method: as §1
[4] = Drug level in human liver cytosol assessed as SULT1A1 3'UTR ACG/ACG copy number-3-mediated compound formation treated with 4-OH-toremifene by HPLC analysis; assay type: ADME, tissue-based; summary of the method: as §1
[5] = Drug level in human liver cytosol assessed as SULT1A1 3'UTR ACG/GTA copy number-3-mediated compound formation treated with 4-OH-toremifene by HPLC analysis; assay type: ADME, tissue-based; summary of the method: as §1
[6] = Retention time of the compound; assay type: physicochemical
Summary of the method: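 Symmetry C18 column (4.6 × 150 mm) run at 1.0 mL/min. Gradient: 2 mM TBAHS with 30% acetonitrile for 35 min, 45% acetonitrile for 15 min, then 30% for 20 min. 100 µl injection, flow scintillation detection.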

[7] = Drug level in human liver cytosol assessed as SULT1A1*1/2 single nucleotide polymorphism-mediated compound formation treated with 4-OH-TOR by HPLC analysis; assay type: ADME, tissue-based; summary of the method: as §1
[8] = Drug level in human liver cytosol assessed as SULT1A1 copy number-1-mediated compound formation treated with 4-OH-TOR by HPLC analysis; assay type: ADME, tissue-based; summary of the method: as §1
[9] = Drug level in human liver cytosol assessed as SULT1A1 copy number-2--mediated compound formation treated with 4-OH-TOR by HPLC analysis; assay type: ADME, tissue-based; summary of the method: as §1
[10] = Drug level in human liver cytosol assessed as SULT1A1 copy number-3--mediated compound formation treated with 4-OH-TOR by HPLC analysis; assay type: ADME, tissue-based; summary of the method: as §1
Liver cytosol [11] = assay: Drug metabolism in human liver cytosol assessed as 4-(4-chloro-1-(4-(2-(dimethylamino)ethoxy)phenyl)-2-phenylbut-1-enyl)phenyl hydrogen sulfate formation after 15 mins by Michaelis-Menten equation in presence of 20 uM PAPS; assay type: ADME; details: 0.25 h, read-out: Km(app)
Summary of the method: (§2)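 Human liver cytosol (protein by Bradford) incubated with 4-OH-TOR (0.1–30 µM for kinetics), 20 µM [35S]PAPS, 50 mM potassium phosphate pH 6.2, final DMSO <0.1%, 15 min at 37 °C. Stopped with acetonitrile:acetic acid (96:4). Sulfate measured by radio-HPLC, background taken from a substrate-free vehicle control. Triplicate incubations.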

Liver cytosol [12] = assay: Drug metabolism in human liver cytosol assessed as 4-(4-chloro-1-(4-(2-(dimethylamino)ethoxy)phenyl)-2-phenylbut-1-enyl)phenyl hydrogen sulfate formation measured per mg of protein after 15 mins by Michaelis-Menten equation in presence of 20 uM PAPS; assay type: ADME; details: 0.25 h; summary of the method: as §2
Liver cytosol [13] = assay: Drug metabolism in human liver cytosol assessed as 4-(4-chloro-1-(4-(2-(dimethylamino)ethoxy)phenyl)-2-phenylbut-1-enyl)phenyl hydrogen sulfate formation measured per mg of protein treated with 0.1 to 30 after 15 mins by HPLC analysis; assay type: ADME, tissue-based; details: 0.25 h; summary of the method: as §2
Liver cytosol [14] = assay: Drug metabolism in human liver cytosol assessed as 4-(4-chloro-1-(4-(2-(dimethylamino)ethoxy)phenyl)-2-phenylbut-1-enyl)phenyl hydrogen sulfate formation after 15 mins by HPLC analysis in presence of 20 uM PAPS and 0.1 to 10 uM SULT1A1 inhibitor DCNP; assay type: ADME; details: 0.25 h
Summary of the method: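 Pooled human liver cytosol sulfating 4-OH-TOR with 20 µM PAPS, pH 6.2, plus 0.1–10 µM (final) ethanol-dissolved inhibitor. After 15 min the reaction was stopped with acetonitrile:acetic acid (96:4) and sulfate quantified by radio-HPLC. IC50 calculated. Three separate determinations.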

[15] = Drug metabolism in human liver cytosol assessed as SULT1A1*1/2 single nucleotide polymorphism-mediated 4-(4-chloro-1-(4-(2-(dimethylamino)ethoxy)phenyl)-2-phenylbut-1-enyl)phenyl hydrogen sulfate formation by HPLC analysis; assay type: ADME, tissue-based; summary of the method: as §1
[16] = Drug metabolism in human liver cytosol assessed as SULT1A1 copy number-1-mediated 4-(4-chloro-1-(4-(2-(dimethylamino)ethoxy)phenyl)-2-phenylbut-1-enyl)phenyl hydrogen sulfate formation by HPLC analysis; assay type: ADME, tissue-based; summary of the method: as §1
[17] = Drug metabolism in human liver cytosol assessed as SULT1A1 copy number-2-mediated 4-(4-chloro-1-(4-(2-(dimethylamino)ethoxy)phenyl)-2-phenylbut-1-enyl)phenyl hydrogen sulfate formation by HPLC analysis; assay type: ADME, tissue-based; summary of the method: as §1
[18] = Drug metabolism in human liver cytosol assessed as SULT1A1 copy number-3-mediated 4-(4-chloro-1-(4-(2-(dimethylamino)ethoxy)phenyl)-2-phenylbut-1-enyl)phenyl hydrogen sulfate formation by HPLC analysis; assay type: ADME, tissue-based; summary of the method: as §1
[19] = Drug metabolism in human liver cytosol assessed as SULT1A1 3'UTR ACG/ACG copy number-2 -mediated 4-(4-chloro-1-(4-(2-(dimethylamino)ethoxy)phenyl)-2-phenylbut-1-enyl)phenyl hydrogen sulfate formation by HPLC analysis; assay type: ADME, tissue-based; summary of the method: as §1
[20] = Drug metabolism in human liver cytosol assessed as SULT1A1 3'UTR ACG/GTA copy number-2-mediated 4-(4-chloro-1-(4-(2-(dimethylamino)ethoxy)phenyl)-2-phenylbut-1-enyl)phenyl hydrogen sulfate formation by HPLC analysis; assay type: ADME, tissue-based; summary of the method: as §1
[21] = Drug metabolism in human liver cytosol assessed as SULT1A1 3'UTR GTA/GTA copy number-2-mediated 4-(4-chloro-1-(4-(2-(dimethylamino)ethoxy)phenyl)-2-phenylbut-1-enyl)phenyl hydrogen sulfate formation by HPLC analysis; assay type: ADME, tissue-based; summary of the method: as §1
[22] = Drug metabolism in human liver cytosol assessed as SULT1A1 3'UTR ACG/ACG copy number-3-mediated 4-(4-chloro-1-(4-(2-(dimethylamino)ethoxy)phenyl)-2-phenylbut-1-enyl)phenyl hydrogen sulfate formation by HPLC analysis; assay type: ADME, tissue-based; summary of the method: as §1
[23] = Drug metabolism in human liver cytosol assessed as SULT1A1 3'UTR ACG/GTA copy number-3-mediated 4-(4-chloro-1-(4-(2-(dimethylamino)ethoxy)phenyl)-2-phenylbut-1-enyl)phenyl hydrogen sulfate formation by HPLC analysis; assay type: ADME, tissue-based; summary of the method: as §1

CN(C)CCOc1ccc(/C(=C(/CCCl)c2ccccc2)c2ccc(OS(=O)(=O)O)cc2)cc1
Drug metabolism [1]: metabolite_detected
Drug metabolism [2]: metabolite_detected
Drug metabolism [3]: metabolite_detected
Drug metabolism [4]: metabolite_detected
Drug metabolism [5]: metabolite_detected
Retention_time [6]: 12.1 min
Drug metabolism [7]: metabolite_detected
Drug metabolism [8]: metabolite_detected
Drug metabolism [9]: metabolite_detected
Drug metabolism [10]: metabolite_detected

CN(C)CCOc1ccc(/C(=C(/CCCl)c2ccccc2)c2ccc(O)cc2)cc1 [4-HYDROXYTORMIFENE]
Retention_time [6]: 45.2 min
Km (Liver cytosol [11]): 3.5 µM
Vmax (Liver cytosol [12]): 1.4 nmol/min/mg
Drug metabolism (Liver cytosol [13]): 0.0003 nmol/min
Drug metabolism (Liver cytosol [14]): metabolite_not_detected
Drug metabolism [15]: metabolite_detected
Drug metabolism [16]: metabolite_detected
Drug metabolism [17]: metabolite_detected
Drug metabolism [18]: metabolite_detected
Drug metabolism [19]: metabolite_detected
Drug metabolism [20]: metabolite_detected
Drug metabolism [21]: metabolite_detected
Drug metabolism [22]: metabolite_detected
Drug metabolism [23]: metabolite_detected

Reference: ChEMBL document CHEMBL3525912, “Sulfation of 4-hydroxy toremifene: individual variability, isoform specificity, and contribution to toremifene pharmacogenomics” (Drug Metab Dispos, 2012)
